As usually defined, the IC50 is the concentration at which inhibition is half-maximal. A lower IC50 goes with higher potency.

From ChEMBL document CHEMBL1125367 (J Med Chem, 1992) come the findings set out here.

Test [1] concerns the target D(1A) dopamine receptor (Rattus norvegicus) (UniProt P18901). Briefly: The percentage stimulation of adenylate cyclase activity of compound was measured on dopamine receptor D1 of Rat Striatum at 10 uM. The format is functional. As to conditions: values are per cent of control.
Test [2] has the same target. Description: The percentage stimulation of adenylate cyclase activity of compound was measured on dopamine receptor D1 of Rat Striatum at 0.1 uM. The format is functional.
In test [3] the target is D(2) dopamine receptor (Rattus norvegicus) (UniProt P61169). Description: The percentage inhibition of adenylate cyclase activity of compound was measured on dopamine receptor D2 of Rat Striatum at 0.1 micro M. As to conditions: values are per cent of control. The gist of the method: (§1)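 D-2 inhibition of basal adenylate cyclase in rat striatal synaptic membranes, 20-30 μg protein. Medium: Tris-HCl pH 7.4, 100 mM NaCl, 0.5 mM ATP, 50 μM GTP, IBMX, [α-32P]ATP, with 0.1 μM SCH 23390 present to block D-1. Incubation 20 min at 25 °C, followed by double-column cAMP isolation. Activity is given as % of basal, quadruplicates, three experiments.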

In the next test the target is D(2) dopamine receptor (Rattus norvegicus, UniProt P61169). Description: Inhibitory activity against [3H]spiperone in Rat Striatal membrane. The format is cell membranes.
Test [4] concerns the target D(1A) dopamine receptor (Rattus norvegicus) (UniProt P18901). Briefly: The percentage stimulation of adenylate cyclase activity of compound was measured on dopamine receptor D1 of Rat Striatum at 0.01 uM. The format is functional.
For test [5], the target named is D(2) dopamine receptor (Rattus norvegicus) (UniProt P61169). Description: The percentage inhibition of adenylate cyclase activity of compound was measured on dopamine receptor D2 of Rat Striatum at 10 micro M. As to conditions: values are per cent of control. The gist of the method:
as §1

For test [6] the target is unchanged. Description: The percentage inhibition of adenylate cyclase activity of compound was measured on dopamine receptor D2 of Rat Striatum at 0.01 micro M. As to conditions: values are per cent of control. The gist of the method:
as §1

Test [7] concerns the target T1, D(1A) dopamine receptor (Rattus norvegicus, UniProt P18901). Briefly: (§2) Inhibitory activity against [3H]-SCH- 23390 in Rat Striatal membrane. The format is cell membranes.
Test [8] has as its target D(1A) dopamine receptor (Rattus norvegicus) (UniProt P18901). Description: Selectivity index of D1 receptor to that of D2 receptor was determined. An outline of the steps: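 Index equals IC50 at D-1 ([3H]SCH 23390 binding) divided by IC50 at D-2 ([3H]spiperone binding), both measured in rat striatal membrane competition assays.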
The target is the same in test [9]. Briefly: Percent stimulation of adenylate cyclase activity at dopamine receptor D1 of Rat Striatum at 1 uM. The format is functional. As to conditions: values are per cent of control.
Test [10] concerns the target D(2) dopamine receptor (Rattus norvegicus) (UniProt P61169). Description: The percentage inhibition of adenylate cyclase activity of compound was measured on dopamine receptor D2 of Rat Striatum at 1 micro M. As to conditions: values are per cent of control. The gist of the method:
as §1

The target in test [11] is T1, D(1A) dopamine receptor. The description is as §2. The format is cell membranes. The gist of the method: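 Competition binding on rat striatal membranes. The D-1 site was labelled with [3H]SCH 23390 and the D-2 site with [3H]spiperone. IC50 is the concentration giving half-maximal inhibition of binding, reported as mean ± SEM.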
The source holds these as a separate data set.

For test [12], the target named is D(1A) dopamine receptor (Rattus norvegicus) (UniProt P18901). Description: The percentage stimulation of adenylate cyclase activity of compound was measured on dopamine receptor D1 of Rat Striatum at 0.1uM. The format is functional.

The structures appear in SMILES notation.

Chain of D(1A) dopamine receptor (Rattus norvegicus) (P18901 whole entry): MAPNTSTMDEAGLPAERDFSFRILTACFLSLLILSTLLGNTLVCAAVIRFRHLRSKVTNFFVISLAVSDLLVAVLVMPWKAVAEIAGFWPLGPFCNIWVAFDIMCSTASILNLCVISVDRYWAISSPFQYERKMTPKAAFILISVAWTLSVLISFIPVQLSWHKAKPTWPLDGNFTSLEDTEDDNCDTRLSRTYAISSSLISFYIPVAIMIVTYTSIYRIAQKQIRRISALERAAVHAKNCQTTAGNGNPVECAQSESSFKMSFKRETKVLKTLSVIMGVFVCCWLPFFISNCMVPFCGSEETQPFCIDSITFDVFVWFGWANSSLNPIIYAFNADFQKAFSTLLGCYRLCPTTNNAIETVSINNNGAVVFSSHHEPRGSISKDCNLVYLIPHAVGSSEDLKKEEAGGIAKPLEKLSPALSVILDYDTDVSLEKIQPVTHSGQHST
T1 sequence (P18901 whole entry): as above
Chain of D(2) dopamine receptor (Rattus norvegicus) (P61169 whole entry): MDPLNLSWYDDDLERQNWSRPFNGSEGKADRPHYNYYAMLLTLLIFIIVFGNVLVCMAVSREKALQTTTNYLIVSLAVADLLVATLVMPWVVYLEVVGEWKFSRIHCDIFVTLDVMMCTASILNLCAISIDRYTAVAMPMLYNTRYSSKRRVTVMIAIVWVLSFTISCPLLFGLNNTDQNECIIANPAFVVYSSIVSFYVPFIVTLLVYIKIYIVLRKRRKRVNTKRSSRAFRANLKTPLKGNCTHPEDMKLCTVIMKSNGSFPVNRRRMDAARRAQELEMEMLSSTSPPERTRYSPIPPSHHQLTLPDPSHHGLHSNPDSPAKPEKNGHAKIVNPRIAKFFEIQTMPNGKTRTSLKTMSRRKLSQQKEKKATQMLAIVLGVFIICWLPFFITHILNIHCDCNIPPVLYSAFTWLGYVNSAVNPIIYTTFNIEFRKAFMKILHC
Chain of D(2) dopamine receptor (P61169 whole entry): as above

Take `CCCN(CCc1cccc(O)c1)CCc1ccc(Cl)c(O)c1`: the residual activity in [1] was determined as 128%; in test [3] it was 91%; in test [5], 81%; in [6], 94%; in [9] it was 125%; in [10], 83%. Further, the values for the stimulation in [2] and in test [4] were 116% and 103%, respectively. Moreover, the IC50 against D(2) dopamine receptor worked out at 0.73 µM; against D(1A) dopamine receptor [7], 11.2 µM. For the same compound, the Ratio in [8] was 15.3.

Take `CCCN(CCc1ccccc1)CCc1ccc(Cl)c(O)c1`: the residual activity in test [1] was found to be 128%; in [3], 86%; in test [5] it was 76%; in test [6], 93%; in test [9], 118%; in test [10], 78%. Besides, the values for the stimulation in test [2] and in test [4] were 113% and 104%, respectively. The IC50 was 1.39 µM against D(2) dopamine receptor and 24.4 µM against D(1A) dopamine receptor [7]. For the same compound, the Ratio in test [8] turned out to be 17.6.

For `NCCc1ccc(O)c(O)c1`, the stimulation in test [2] was 113%; in test [4], 104%. Moreover, the residual activity in [3] came to 92%; in test [5] it was 83%; in test [6] it was 95%; in test [9] it was 110%; in test [10] it was 87%.

Regarding `CCCN(CCc1ccc(O)cc1)CCc1ccc(Cl)c(O)c1`, the residual activity in test [1] was determined as 136%; in test [2] (values are per cent of control) it was 130%; in test [3], 81%; in [4] (values are per cent of control), 126%; in [5], 74%; in [6], 92%. Also, the residual activity is 136% in test [9] and 74% in test [10]. Further, the IC50 against D(2) dopamine receptor is 0.9 µM; against D(1A) dopamine receptor [11], 18.1 µM. In addition, the Ratio in test [8] stood at 20.1.

`Br.NCCc1ccc(Cl)c(O)c1`: the residual activity worked out at 105% in [1]; 90% in [3]; 84% in test [5]; 101% in test [6]; 95% in test [9]; 87% in [10]. Further, the stimulation in test [2] was found to be 98%. Besides, the IC50 on D(2) dopamine receptor came out at 26.3 µM; at D(1A) dopamine receptor [7], 25.3 µM. Moreover, the Ratio in test [8] came out at 0.96.

`Br.CCCN(CCCc1ccc(O)cc1)CCc1ccc(Cl)c(O)c1`: the residual activity in [1] was 110%; in [3], 86%; in test [6], 96.4%; in test [9], 100%; in test [10], 82%. The stimulation in test [12] came out at 101%. In addition, the IC50 against D(2) dopamine receptor worked out at 0.85 µM; against D(1A) dopamine receptor [7], 16.9 µM. For the same compound, the Ratio in test [8] was determined as 19.9.

On to `Br.CCCN(CCC)CCc1ccc(Cl)c(O)c1`, for which the residual activity was found to be 115% in test [1]; 88% in test [3]; 86% in test [5]; 96% in test [6]; 105% in [9]; 90% in [10]. Moreover, the stimulation in test [2] was 101%. The half-maximal inhibitory concentration (IC50) amounted to 12.9 µM against D(2) dopamine receptor and 50.7 µM on D(1A) dopamine receptor [7]. Moreover, the Ratio in test [8] amounted to 3.93.

Take `CCCN(CCc1ccccc1)CCc1cccc(O)c1`: the residual activity was determined as 95% in test [3], 84% in [5] and 86% in test [10]. For the same compound, the figures for the IC50 at D(2) dopamine receptor and at D(1A) dopamine receptor [7] were 0.75 µM and 92.8 µM, respectively. For the same compound, the Ratio in [8] came to 124.
